Measured values published in ChEMBL document CHEMBL5506014, “Monophosphoryl Lipid A-Rhamnose Conjugates as a New Class of Vaccine Adjuvants” (J Med Chem, 2024).
The source made the active and inactive calls.

Columns and labels:
Format in all cases: functional, organism-based
Settings in all cases: time 38.0 day
Mus musculus [1] = assay: Immuno-adjuvant activity in sc dosed C57BL/6J mouse model assessed as increase in IgM antibody level administered on day 1, 15, 22, and 29 and measured on day 27, 31 and 38 by ELISA analysis
Summary of the method: (§1)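 Female C57BL/6 mice, 6−8 weeks old, were given s.c. 0.1 mL doses of KLH-sTn (8.0 μg sTn antigen). The conjugate was mixed 1:1 with PBS, Alum, or a liposomal adjuvant. Liposomes were MPLA-Rha conjugate:DSPC:cholesterol at a 10:65:50 molar ratio, hydrated in 20 mM HEPES pH 7.5 with 150 mM NaCl. Pre-immunization day 0 blood served as blank.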

Mus musculus [2] = assay: Immuno-adjuvant activity in sc dosed C57BL/6J mouse model assessed as increase in anti-KLH antibodies level administered on day 1, 15, 22, and 29 and measured on day 27, 31 and 38 by ELISA analysis; summary of the method: as §1
Mus musculus [3] = assay: Immuno-adjuvant activity in sc dosed C57BL/6J mouse model assessed as increase in IgG antibody administered on day 1, 15, 22, and 29 and measured on day 27, 31 and 38 by ELISA analysis; summary of the method: as §1
Mus musculus [4] = assay: Immuno-adjuvant activity in sc dosed C57BL/6J mouse model assessed as increase in anti-sTn IgG antibodies level administered on day 1, 15, 22, and 29 and measured on day 27, 31 and 38 by ELISA analysis; summary of the method: as §1
Mus musculus [5] = assay: Immuno-adjuvant activity in sc dosed C57BL/6J mouse model assessed as increase in anti-KLH total antibodies level administered on day 1, 15, 22, and 29 and measured on day 27, 31 and 38 by ELISA analysis; summary of the method: as §1
Mus musculus [6] = assay: Immuno-adjuvant activity in sc dosed C57BL/6J mouse model assessed as increase in anti-KLH IgG antibodies level administered on day 1, 15, 22, and 29 and measured on day 27, 31 and 38 by ELISA analysis; summary of the method: as §1
Mus musculus [7] = assay: Immuno-adjuvant activity in sc dosed C57BL/6J mouse model assessed as increase in anti-KLH IgM antibodies level administered on day 1, 15, 22, and 29 and measured on day 27, 31 and 38 by ELISA analysis; summary of the method: as §1

Measured: Activity

CCCCCCCCCCCC(=O)O[C@H](CCCCCCCCCCC)CC(=O)N[C@H]1[C@H](OC[C@H]2O[C@@H](OC)[C@H](NC(=O)C[C@@H](CCCCCCCCCCC)OC(=O)CCCCCCCCCCC)[C@@H](OC(=O)C[C@H](O)CCCCCCCCC)[C@@H]2O)O[C@H](CNC(=O)CCO[C@@H]2O[C@@H](C)[C@H](O)[C@@H](O)[C@H]2O)[C@@H](OP(=O)(O)O)[C@@H]1OC(=O)C[C@H](O)CCCCCCCCC
active: Mus musculus [1] | Mus musculus [2] | Mus musculus [3] | Mus musculus [4]

CCCCCCCCCCCC(=O)O[C@H](CCCCCCCCCCC)CC(=O)N[C@H]1[C@H](OC[C@H]2O[C@@H](OC)[C@H](NC(=O)C[C@@H](CCCCCCCCCCC)OC(=O)CCCCCCCCCCC)[C@@H](OC(=O)C[C@H](O)CCCCCCCCC)[C@@H]2O)O[C@H](CNC(=O)CCO[C@H]2O[C@@H](C)[C@H](O)[C@@H](O)[C@H]2O)[C@@H](OP(=O)(O)O)[C@@H]1OC(=O)C[C@H](O)CCCCCCCCC
active: Mus musculus [1] | Mus musculus [3]

CCCCCCCCCCCC(=O)O[C@H](CCCCCCCCCCC)CC(=O)N[C@H]1[C@H](OC[C@H]2O[C@@H](OCCNC(=O)CCO[C@@H]3O[C@@H](C)[C@H](O)[C@@H](O)[C@H]3O)[C@H](NC(=O)C[C@@H](CCCCCCCCCCC)OC(=O)CCCCCCCCCCC)[C@@H](OC(=O)C[C@H](O)CCCCCCCCC)[C@@H]2O)O[C@H](CO)[C@@H](OP(=O)(O)O)[C@@H]1OC(=O)C[C@H](O)CCCCCCCCC
active: Mus musculus [1] | Mus musculus [2] | Mus musculus [5] | Mus musculus [6] | Mus musculus [7] | Mus musculus [3] | Mus musculus [4]

CCCCCCCCCCCC(=O)O[C@H](CCCCCCCCCCC)CC(=O)N[C@H]1[C@H](OC[C@H]2O[C@@H](OCCNC(=O)CCO[C@H]3O[C@@H](C)[C@H](O)[C@@H](O)[C@H]3O)[C@H](NC(=O)C[C@@H](CCCCCCCCCCC)OC(=O)CCCCCCCCCCC)[C@@H](OC(=O)C[C@H](O)CCCCCCCCC)[C@@H]2O)O[C@H](CO)[C@@H](OP(=O)(O)O)[C@@H]1OC(=O)C[C@H](O)CCCCCCCCC
active: Mus musculus [1] | Mus musculus [5] | Mus musculus [6] | Mus musculus [7] | Mus musculus [3]
